Source: PubChem BioAssay
Diaph inh CS: diaphorase inhibitors and chemical oxidizers, primary screen, counter-screen for diaphorase-coupled primary assays, biochemical, uHTS, resorufin fluorescence; diaphorase resazurin-to-resorufin fluorescence, NADH, 16 min; bacterial (C. kluyveri) enzyme, not human; inhibition, % at 20 µM; 0.69% of 190,000 active;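 active = primary screen inhibition at 20 µM above a set limit, cut at about 50% in these data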
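Assay system – diaphorase enzyme from Clostridium kluyveri · Amount – diaphorase 0.14 U/mL (working solution) · Times – reaction incubation of 16 min at room temperature · Controls – No-NADH positive control and DMSO neutral control · Signal – resorufin fluorescence 544/590 nm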
HMGR II inh: inhibitors of E. faecalis class II HMGR, primary screen, biochemical, Enterococcus faecalis | 0.41% of 190,000 active | purified E. faecalis HMGR, NADPH absorbance 340 nm kinetic | HMG-CoA reductase (Enterococcus faecalis, mvaE) | inhibition, % at 10 µM;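 active = inhibition above a set limit, the median over all tested compounds plus 3 SD, cut at about 9.5% in these data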;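 also: enzyme runs in reverse so mevalonate oxidation gives rising NADPH absorbance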
ABCG2 block: ABCG2 efflux pump inhibitors, primary screen, multiplex with ABCB1, IgMXP3 cells, flow cytometry. Broad substrate specificity ATP-binding cassette transporter ABCG2 (Homo sapiens), Q9UNQ0. 0.1% of 190,000 active. AID 1325, 2008. JC-1 efflux. inhibition, % at 6.6 µM;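 active = inhibition above 80%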
Target sequence (Q9UNQ0 whole entry, looked up): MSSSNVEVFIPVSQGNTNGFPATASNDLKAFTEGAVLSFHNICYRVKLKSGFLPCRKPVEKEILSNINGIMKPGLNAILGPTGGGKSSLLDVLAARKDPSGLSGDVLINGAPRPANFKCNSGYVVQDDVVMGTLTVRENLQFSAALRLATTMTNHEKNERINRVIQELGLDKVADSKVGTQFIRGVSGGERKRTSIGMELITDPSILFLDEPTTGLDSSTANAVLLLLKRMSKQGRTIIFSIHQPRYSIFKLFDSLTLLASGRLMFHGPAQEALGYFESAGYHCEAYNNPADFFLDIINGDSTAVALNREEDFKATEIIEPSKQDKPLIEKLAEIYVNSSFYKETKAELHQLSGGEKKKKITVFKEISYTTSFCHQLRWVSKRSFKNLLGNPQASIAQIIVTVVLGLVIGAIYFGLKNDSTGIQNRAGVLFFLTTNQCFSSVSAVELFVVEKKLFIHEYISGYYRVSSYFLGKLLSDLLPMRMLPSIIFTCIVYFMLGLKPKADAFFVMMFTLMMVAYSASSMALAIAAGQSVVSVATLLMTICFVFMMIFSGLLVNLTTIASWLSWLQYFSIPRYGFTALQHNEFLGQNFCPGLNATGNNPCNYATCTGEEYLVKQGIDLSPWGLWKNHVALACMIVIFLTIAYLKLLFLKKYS
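Read-out basis: Efflux inhibition in percent versus controls | Test system: ABCG2 IgMXP3 and barcoded ABCB1 CCRF-Adr cell mix | Quantity: 3 million cells/mL in well | Schedule: 10 min at 25 °C | Control set: Nicardipine as high control, DMSO as low control | Reagent: JC-1 as fluorescent efflux pump substrate | Signal: Flow cytometry of retained JC-1 fluorescence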
ABCB1 inh: ABCB1 efflux pump inhibitors, primary screen, cell-based, multiplex, flow cytometry, ABCG2 counter-screen; ATP-dependent translocase ABCB1 (Homo sapiens), P08183; 0.067% of 190,000 active; inhibition, % at 6.6 µM; CCRF-Adr cells, JC-1 efflux; in the data active = inhibition above about 40%;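 also: higher value means more JC-1 retained so stronger ABCB1 efflux block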
p47phox inh: p47phox/p22phox peptide binding inhibitors, primary screen, biochemical, uHTS, NADPH oxidase regulatory subunit. inhibition, % at 24.7 µM. Neutrophil cytosol factor 1 (Homo sapiens), P14598. fluorescence polarization, 2 h. AID 1274, 2008. 0.53% of 220,000 active;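 active = inhibition above about 30%, limit read from the data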
Diaphorase act: compounds boosting diaphorase resazurin reduction – biochemical, uHTS, resorufin fluorescence, counter-screen for diaphorase-coupled primary assays, primary screen; 0.005% of 190,000 active; AID 1229, 2008; Diaphorase/resazurin coupled assay, 16 min; hits give high values; 1 = vehicle wells, 0 = NADH-free wells; activation factor at 20 µM;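 active = diaphorase activity raised at least twofold by the compound at 20 µM; inactive = activation factor below 2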
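Measured by – red resorufin fluorescence at 544/590 nm excitation/emission · Test system – Clostridium kluyveri diaphorase, purified enzyme · Incubation – reaction time 16 min, room temperature · Buffer or medium – 50 mM HEPES pH 7.4 with 4.542 mM MgCl2, 0.005% Tween 20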
Numbers stand for hits; . = inactive; / = no result given. A selection: hits, their analogues and other compounds. The true share with any hit is near 1.6%.

SMILES | Diaph inh CS | HMGR II inh | ABCG2 block | ABCB1 inh | p47phox inh | Diaphorase act
Cc1csc(NC(=O)[C@@H](NC(=O)c2ccccc2)C(C)C)n1 | . | . | . | . | . | .
COc1ccccc1S(=O)(=O)Cc1ccc(C(=O)NCc2cccs2)o1 | . | . | . | . | . | .
CC(C)C(=O)N(c1cc2sc(=O)oc2c2ccccc12)S(=O)(=O)c1cccs1 | 60.8 | . | . | . | . | .
O=C1CN(CC(=O)Nc2cccc(Cl)c2Cl)c2ccccc2N1 | . | . | . | . | 37 | .
Cc1nn(-c2ccccc2)c(N)c1C(O)(C(F)(F)F)C(F)(F)F | . | . | . | . | . | .
O=C(NCCN1CCOCC1)C1CCN(S(=O)(=O)N2CCCC2)CC1 | . | . | . | . | . | .
CCCCNC(=O)Cn1cnc2ccc(S(=O)(=O)N3CCC(C)CC3)cc2c1=O | . | . | . | . | . | .
O=C1OC(Nc2ccc3ncccc3c2)c2ccccc21 (stereo unspecified) | 56 | . | . | . | . | .
COc1ccccc1-c1noc(-c2ccccc2C(=O)NCc2ccco2)n1 | . | . | . | . | . | .
Cc1ccc(OCC(=O)NCCN2CCCC2)cc1 | . | . | . | . | . | .
O=C(O)c1[nH]c2ccc([N+](=O)[O-])cc2c1-c1ccccc1 | / | / | / | / | . | /
O=C(Nc1nc2ccccc2n1CCN1CCOCC1)c1ccc(Cl)cc1 | / | / | / | / | . | /
COc1cc(C(=O)NCCC(=O)NCCc2ccc(Cl)cc2)cc(OC)c1OC | . | . | . | . | . | .
O=c1c2cc(N3CCOCC3)ccc2[nH]c(=S)n1CCCN1CCCCCC1 | . | . | . | . | . | .
CCCN(CCC)C(=O)CSc1nc2ccccc2c(=O)n1C1CCCC1 | . | . | . | 52 | . | .
Cn1ccnc1C(O)(c1ccccc1)c1nccn1C | / | / | / | / | 48.4 | /
O=C(NNS(=O)(=O)c1ccccc1[N+](=O)[O-])c1ccc(O)cc1 | . | . | . | . | 42 | .
CN(C)c1nc2c(c(=O)n(C)c(=O)n2C)n1Cc1ccccc1 | . | . | . | . | . | .
CCC1(c2ccc(F)cc2)NC(=O)N(CC(=O)Nc2ccc(-c3nc4ccc(C)cc4s3)cc2)C1=O (stereo unspecified) | . | . | . | . | . | .
CC1CN(c2c3c(nc4ncnn24)CCCC3)CC(C)O1 (stereo unspecified) | . | . | . | . | . | .
O=C(NCc1ccccc1)c1sc(=S)n2c1[nH]c(=O)c1ccccc12 | 73 | . | . | . | . | .
Cc1cc(/C=C2/SC(=O)NC2=O)c(C)n1-c1ccc(N2CCOCC2)cc1 | . | . | . | . | . | .
COC(=O)C1CCN(C2=C(NS(=O)(=O)c3ccc(Cl)cc3)C(=O)c3ccccc3C2=O)CC1 | / | / | / | / | . | /
CCCCCc1ccc(OCCOCCn2c[n+](C)c3ccccc32)c(CCCCC)c1 | . | . | . | . | 75.4 | 2
Cc1ccc(CSc2nnc(C)c(=O)[nH]2)cc1 | . | . | . | . | 67.1 | .
SMILES | Diaph inh CS | HMGR II inh | ABCG2 block | ABCB1 inh | p47phox inh | Diaphorase act
Cc1csc(NS(=O)(=O)c2cccc([N+](=O)[O-])c2)n1 | 67.3 | . | . | . | . | .
COc1ccc(NS(=O)(=O)c2ccc(N3CCOCC3)c(NC(=O)c3cccc(F)c3)c2)cc1 | . | . | . | . | 50 | .
CN1CCN(CC(=O)N2CCn3c4c(c5cc(C6CCCCC6)ccc53)CCCC42)CC1 (stereo unspecified) | . | . | . | . | 31.4 | .
Cc1ccc(-c2ccc(/C=N/N=C3/NC(=O)C(CC(=O)O)S3)o2)c([N+](=O)[O-])c1 (stereo unspecified) | . | . | . | . | . | .
O=C(Nc1ccc(Br)cn1)c1cccc(-c2cc3ccccc3oc2=O)c1 | . | . | . | . | 37 | .
CCn1c2ccccc2c2cc(/C=N/n3cn[nH]c3=S)ccc21 | 62 | . | . | . | . | .
